Experiments:
[1] = target: Acetylcholinesterase (Electrophorus electricus, UniProt O42275); assay: Inhibition of Electrophorus electricus AChE using […] as substrate incubated for 15 mins by Ellman's method
[2] = target: Butyrylcholinesterase (BuChE) (Rattus norvegicus, UniProt Q9JKC1); assay: Inhibition of BuChE in rat serum at 50 uM using S-butylthiocholine iodide as substrate by Ellman's method relative to control; assay type: cell-free; settings: probe S-butylthiocholine iodide
Method in brief: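 Rat serum (25%) as BuChE source, S-butylthiocholine iodide 1 mM, DTNB 0.2%, in 0.1 mM phosphate buffer pH 7.4, 37 °C 15 min (modified Ellman); absorbance change at 405 nm. Three independent experiments, each in triplicate.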

[3] = Antioxidant activity assessed as trolox equivalent of AAPH-induced radical scavenging activity at 5 uM preincubated for 15 mins followed by AAPH addition measured every min for 90 mins by ORAC-FL assay; assay type: functional
Method in brief: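 ORAC-FL in 75 mM phosphate buffer, pH 7.4. Sample at 5 µM was preincubated with fluorescein (150 nM final) for 15 min at 37 °C, then AAPH was added (12 mM final). Fluorescence (ex 485/em 535 nm) was read every minute for 90 min. […] Triplicate, at least three independent assays.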

[4] = target: Amyloid-beta precursor protein (Homo sapiens) (UniProt P05067); assay: Inhibition of HFIP-pretreated self-induced amyloid beta (1 to 42) (unknown origin) aggregation at 25 uM measured after 24 hrs by ThT fluorescence assay relative to control
Chain of Amyloid-beta precursor protein (Homo sapiens) (P05067 whole entry): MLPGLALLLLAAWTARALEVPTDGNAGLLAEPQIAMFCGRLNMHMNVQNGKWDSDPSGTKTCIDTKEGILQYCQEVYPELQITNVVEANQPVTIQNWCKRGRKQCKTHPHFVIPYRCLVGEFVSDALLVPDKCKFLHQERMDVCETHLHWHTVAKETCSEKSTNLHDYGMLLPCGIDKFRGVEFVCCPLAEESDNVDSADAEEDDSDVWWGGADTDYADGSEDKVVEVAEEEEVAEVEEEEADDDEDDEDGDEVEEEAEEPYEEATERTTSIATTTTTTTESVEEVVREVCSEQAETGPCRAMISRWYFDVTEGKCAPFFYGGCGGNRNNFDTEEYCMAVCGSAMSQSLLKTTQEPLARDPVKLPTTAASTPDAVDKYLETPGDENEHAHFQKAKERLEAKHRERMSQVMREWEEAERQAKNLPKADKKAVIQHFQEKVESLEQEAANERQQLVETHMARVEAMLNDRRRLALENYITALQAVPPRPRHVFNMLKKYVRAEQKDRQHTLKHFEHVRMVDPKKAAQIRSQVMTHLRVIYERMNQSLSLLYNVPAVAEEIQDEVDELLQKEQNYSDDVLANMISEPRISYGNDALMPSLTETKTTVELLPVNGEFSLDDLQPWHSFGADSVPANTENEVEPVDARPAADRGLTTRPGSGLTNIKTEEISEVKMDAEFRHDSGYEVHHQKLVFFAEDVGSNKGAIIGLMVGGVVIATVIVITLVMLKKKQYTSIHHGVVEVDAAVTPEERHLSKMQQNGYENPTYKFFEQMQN
Method in brief: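 Aβ1-42 was pretreated in HFIP for 24 h at room temperature, dried, and dissolved in DMSO to a 200 µM stock. Aβ (25 µM) was incubated with compound (25 µM) at 37 °C for 24 h. ThT was added at 5 µM in glycine-NaOH, pH 8.5. Fluorescence ex 446/em 490 nm, background-subtracted; inhibition = (1−IFi/IFc)×100. Triplicate.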

[5] = target: T1, Amine oxidase [flavin-containing] A (Homo sapiens, UniProt P21397); assay: Inhibition of recombinant human MAO-A expressed in baculovirus infected BTI insect cells at 10 uM using kynuramine as substrate measured after 30 mins by fluorescence based assay relative to control; settings: 0.5 h
T1 sequence (P21397 whole entry): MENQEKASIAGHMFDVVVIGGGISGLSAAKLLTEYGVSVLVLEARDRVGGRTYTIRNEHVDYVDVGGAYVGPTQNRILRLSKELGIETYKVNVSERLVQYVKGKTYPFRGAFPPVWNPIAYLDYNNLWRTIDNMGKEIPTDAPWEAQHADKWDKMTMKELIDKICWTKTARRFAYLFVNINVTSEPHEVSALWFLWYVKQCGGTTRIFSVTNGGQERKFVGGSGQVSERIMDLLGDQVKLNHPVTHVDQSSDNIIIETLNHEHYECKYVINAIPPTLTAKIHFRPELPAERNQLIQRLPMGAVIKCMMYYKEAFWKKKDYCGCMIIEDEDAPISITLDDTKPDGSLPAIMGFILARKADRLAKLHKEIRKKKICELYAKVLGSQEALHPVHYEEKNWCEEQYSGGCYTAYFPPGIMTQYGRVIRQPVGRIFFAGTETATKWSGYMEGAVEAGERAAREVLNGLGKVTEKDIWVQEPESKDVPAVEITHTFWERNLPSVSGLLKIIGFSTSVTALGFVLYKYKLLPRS
Method in brief: (§1)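 Recombinant human MAO-A or MAO-B (7.5 µg/mL) in 100 mM potassium phosphate, pH 7.4, with 20.2 mM KCl and DMSO below 4%. Kynuramine was 45 µM for MAO-A and 30 µM for MAO-B. Incubation 30 min at 37 °C, stopped with NaOH and water, then centrifuged. Supernatant fluorescence ex 310/em 400 nm. Triplicate.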

[6] = target: T2, Amine oxidase [flavin-containing] B (Homo sapiens, UniProt P27338); assay: Inhibition of recombinant human MAO-B expressed in baculovirus infected BTI insect cells at 10 uM using kynuramine as substrate measured after 30 mins by fluorescence based assay relative to control; settings: 0.5 h; method in brief: as §1
T2 sequence (P27338 whole entry): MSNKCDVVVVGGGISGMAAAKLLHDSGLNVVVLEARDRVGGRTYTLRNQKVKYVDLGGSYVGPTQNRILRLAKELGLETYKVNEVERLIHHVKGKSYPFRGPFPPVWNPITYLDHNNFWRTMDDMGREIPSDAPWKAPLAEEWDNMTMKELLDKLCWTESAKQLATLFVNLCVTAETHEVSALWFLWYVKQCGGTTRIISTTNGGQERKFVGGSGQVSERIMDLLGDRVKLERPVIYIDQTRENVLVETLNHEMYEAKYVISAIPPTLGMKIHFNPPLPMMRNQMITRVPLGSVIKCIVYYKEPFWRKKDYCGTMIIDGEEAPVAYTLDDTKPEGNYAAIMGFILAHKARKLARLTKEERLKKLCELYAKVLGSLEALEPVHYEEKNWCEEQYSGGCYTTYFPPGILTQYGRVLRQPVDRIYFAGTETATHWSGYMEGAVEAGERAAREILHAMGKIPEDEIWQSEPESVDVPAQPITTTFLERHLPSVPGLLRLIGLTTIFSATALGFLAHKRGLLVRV

[7] = Permeability of the compound at 100 ug/ml measured after 18 hrs by PAMPA assay; assay type: ADME; settings: read-out: permeability
Method in brief: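 PAMPA-BBB. Filter coated with porcine brain lipid in dodecane. Compound (DMSO stock 5 mg/mL) was diluted to 100 µg/mL in PBS/EtOH (70:30) in the donor well, with PBS/EtOH in the acceptor. Left 18 h at 25 °C. Acceptor concentration read at ten wavelengths in four wells. Three independent runs, validated with 11 reference drugs.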

Chain of Butyrylcholinesterase (BuChE) (Q9JKC1 whole entry): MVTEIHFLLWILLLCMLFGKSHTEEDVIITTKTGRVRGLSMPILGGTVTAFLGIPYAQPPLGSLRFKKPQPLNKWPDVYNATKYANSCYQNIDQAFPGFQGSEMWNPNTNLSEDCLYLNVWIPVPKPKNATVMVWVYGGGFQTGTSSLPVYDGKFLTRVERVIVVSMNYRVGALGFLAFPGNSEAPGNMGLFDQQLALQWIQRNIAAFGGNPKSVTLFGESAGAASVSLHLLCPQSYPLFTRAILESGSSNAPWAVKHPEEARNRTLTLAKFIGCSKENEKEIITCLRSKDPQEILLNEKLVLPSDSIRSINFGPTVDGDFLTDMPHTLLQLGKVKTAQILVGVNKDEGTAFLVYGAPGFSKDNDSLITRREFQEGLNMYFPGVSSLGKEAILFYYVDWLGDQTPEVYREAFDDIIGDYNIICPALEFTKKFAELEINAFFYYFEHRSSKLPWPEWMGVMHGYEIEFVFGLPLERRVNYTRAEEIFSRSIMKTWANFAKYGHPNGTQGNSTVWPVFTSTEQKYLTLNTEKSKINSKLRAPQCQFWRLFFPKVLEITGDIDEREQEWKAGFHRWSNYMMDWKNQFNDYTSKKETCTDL
Chain of Acetylcholinesterase (O42275 whole entry): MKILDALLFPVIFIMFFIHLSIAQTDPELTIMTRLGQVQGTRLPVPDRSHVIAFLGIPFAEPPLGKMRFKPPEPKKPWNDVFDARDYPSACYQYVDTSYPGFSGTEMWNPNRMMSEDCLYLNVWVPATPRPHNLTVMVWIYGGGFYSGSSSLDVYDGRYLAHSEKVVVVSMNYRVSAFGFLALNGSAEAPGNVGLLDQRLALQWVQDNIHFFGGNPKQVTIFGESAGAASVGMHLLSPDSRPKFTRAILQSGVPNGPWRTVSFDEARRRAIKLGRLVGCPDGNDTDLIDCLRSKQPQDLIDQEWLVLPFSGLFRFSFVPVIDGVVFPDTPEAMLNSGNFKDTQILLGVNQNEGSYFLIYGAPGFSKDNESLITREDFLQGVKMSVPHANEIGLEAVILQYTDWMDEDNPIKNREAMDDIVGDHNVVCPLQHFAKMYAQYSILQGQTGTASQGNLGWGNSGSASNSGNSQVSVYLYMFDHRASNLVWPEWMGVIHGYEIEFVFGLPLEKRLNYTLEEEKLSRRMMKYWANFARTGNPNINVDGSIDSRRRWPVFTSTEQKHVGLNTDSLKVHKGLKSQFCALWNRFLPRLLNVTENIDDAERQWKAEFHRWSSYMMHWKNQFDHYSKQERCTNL

SMILES | IC50 [1] [nM] | inhibition at 50 µM [2] [%] | Activity [3] [µMequiv/µM] | inhibition [4] [%] | inhibition at 10 µM [5] [%] | inhibition at 10 µM [6] [%] | Papp at 18 h, 100 ug/ml [7] [×10⁻⁶ cm/s]
COc1cc2c(cc1OC)/C(=C\CCCCCN(C)Cc1ccccc1)OC2=O | 4.84 | 17.6 | 0.43 | 12.4 | 22.3 | 5.66 | 10.3
COc1cc2c(cc1OC)/C(=C/CCCN(C)Cc1ccccc1)OC2=O | 340 | 12.2 | 0.32 | 11.7 | 10.9 | 11.9 | 
CCN(CCCCC/C=C1/OC(=O)c2cc(OC)c(OC)cc21)Cc1ccccc1N(C)C | 890 | 35.2 | 1.2 | 13 | 28 | 7.3 | 
CCN(CCCCC1OC(=O)c2cc(OC)c(OC)cc21)Cc1ccccc1OC (centres undefined) | 370 | 29.8 | 0.74 | 13.8 | 27.8 | 10.4 | 
CCN(CCCCCCC1OC(=O)c2cc(OC)c(OC)cc21)Cc1ccccc1N(C)C (centres undefined) | 1240 | 40.5 | 0.6 | 7.66 | 14.3 | 13.4 | 
COc1ccccc1CN(C)CCCCC1OC(=O)c2cc(OC)c(OC)cc21 (centres undefined) | 490 | 21.7 | 0.27 | 14.4 | 0.25 | 5.7 | 
COc1cc2c(cc1OC)C(CCCCN1CCCCC1)OC2=O (centres undefined) | 15800 | 8.14 | 0.22 | < 5 | 1.92 | 34.7 | 
COc1ccccc1CN(C)CCC/C=C1/OC(=O)c2cc(OC)c(OC)cc21 | 410 | 21.9 | 0.38 | 19.1 | 4.9 | 9.44 | 
CCN(CC)CCCCC1OC(=O)c2cc(OC)c(OC)cc21 (centres undefined) | 14700 | 5.1 | 0.31 | 15 | 2.45 | 21.5 | 
COc1cc2c(cc1OC)C(CCCCCCN(C)Cc1ccccc1)OC2=O (centres undefined) | 160 | 13.9 | 0.25 | 13 | 7.88 | 16.3 | 13.6
CCN(CCCCC1OC(=O)c2cc(OC)c(OC)cc21)Cc1ccccc1N(C)C (centres undefined) | 260 | 44.8 | 0.43 | 15.3 | 17.8 | 15 | 
CCN(CCCCC1OC(=O)c2cc(OC)c(OC)cc21)Cc1ccc(N(C)C)cc1 (centres undefined) | 24900 | 6.2 | 2.59 | < 5 | 12.1 | 9.47 | 
CCN(CCC/C=C1\OC(=O)c2cc(OC)c(OC)cc21)Cc1ccc(N(C)C)cc1 | 23400 | 13.6 | 2.75 | 22 | 12.9 | 8.86 | 
CCN(CCC/C=C1\OC(=O)c2cc(OC)c(OC)cc21)Cc1ccccc1OC | 1540 | 18.7 | 0.94 | 23.8 | 26.7 | 12 | 
COc1cc2c(cc1OC)/C(=C\CCCN1CCCCC1)OC2=O | 440 | 26.9 | 0.32 | 11.3 | 1.52 | 38.8 | 
CCN(CCC/C=C1/OC(=O)c2cc(OC)c(OC)cc21)Cc1ccc(N(C)C)cc1 | 13800 | 14.1 | 2.89 | 21.7 | 12.7 | 17 | 
CCN(CCC/C=C1/OC(=O)c2cc(OC)c(OC)cc21)Cc1ccccc1OC | 800 | 19.1 | 0.53 | 19 | 27.1 | 4.8 | 
CCN(CCC/C=C1/OC(=O)c2cc(OC)c(OC)cc21)Cc1ccccc1 | 1400 | 11 | 0.52 | 30.3 | 12.6 | 15.8 | 
COc1cc2c(cc1OC)/C(=C\CCCN(C)Cc1ccccc1)OC2=O | 640 | 27.3 | 0.49 | 8.6 | 17.9 | 1.09 | 
CCN(CC)CCC/C=C1/OC(=O)c2cc(OC)c(OC)cc21 | 6260 | 4.19 | 0.22 | 15.1 | 5.77 | 19.7 | 
CCN(CCC/C=C1\OC(=O)c2cc(OC)c(OC)cc21)Cc1ccccc1N(C)C | 210 | 40.5 | 0.78 | 15.4 | 29.1 | 9.9 | 
CCN(CCC/C=C1/OC(=O)c2cc(OC)c(OC)cc21)Cc1ccccc1N(C)C | 350 | 43.1 | 1.07 | 8.2 | 30 | 2.1 | 
CCN(CCCCC1OC(=O)c2cc(OC)c(OC)cc21)Cc1ccccc1 (centres undefined) | 580 | 23.1 | 0.23 | 15.6 | 7.1 | 5.51 | 
COc1ccccc1CN(C)CCC/C=C1\OC(=O)c2cc(OC)c(OC)cc21 | 1640 | 16.8 | 0.44 | 15.1 | 2.9 | 10.3 | 
COc1cc2c(cc1OC)/C(=C/CCCN1CCCCC1)OC2=O | 4560 | 21.9 | 0.28 | 4.9 | 1.95 | 32.3 | 
COc1cc2c(cc1OC)C(CCCCN(C)Cc1ccccc1)OC2=O (centres undefined) | 350 | 11.5 | 0.29 | 8.9 | 8 | 6.4 | 
CCN(CCC/C=C1\OC(=O)c2cc(OC)c(OC)cc21)Cc1ccccc1 | 360 | 17.3 | 0.36 | 17 | 10.4 | 13.8 | 

From ChEMBL document CHEMBL4616631, “Design, synthesis and evaluation of phthalide alkyl tertiary amine derivatives as promising acetylcholinesterase inhibitors with high potency and selectivity against Alzheimer's disease” (Bioorg Med Chem, 2020)
